Active and inactive are the calls of the source. The calls are words filed in the database; no cut-off is given here.
Columns and labels:
Rattus norvegicus [1] = experiment: Induction of vaginal cornification in ovariectomized mature rat at 5 to 10 mg/kg, po administered with sesame oil by Allen-Doisy method relative to control; assay type: functional; conditions: dose mg/kg 5-10
How it was run: (§1)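 Allen-Doisy test in ovariectomized mature rats, 14-59 rats per compound and 4-20 per group. Dose ranges were set from the uterotropic results. A smear counted as positive if it was mainly nucleated or cornified epithelial cells with no leucocytes. Results are given as the dose ranges giving positive smears.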

Rattus norvegicus [2] = experiment: Antiestrogenic activity in ethynylestradiol-stimulated immature rat assessed as doubling of uterine weight up to 3 mg/kg, po administered for three days by uterotropic assay; assay type: functional, organism-based; parameters: dose 3 mg/kg
How it was run: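 Modified Edgren–Calhoun method in immature rats. The test material was given orally for 3 days together with enough ethynylestradiol to double uterine weight, and uterine weight was the end point.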

[3] = Displacement of 17beta-[3H]estradiol from rabbit uterine estrogen receptor after 16 to 18 hrs by liquid scintillation counting; parameters: species or system Oryctolagus cuniculus
How it was run: (§2)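 Rabbit uterine cytosol, 0.7 μg protein per tube, with 16000 dpm 17β-[3H]estradiol (113 Ci/mmol) in Tris-HCl pH 8.0, 0.001 M EDTA, 0.25 M sucrose. Eight concentrations from 1 × 10^-10 to 1 × 10^-4 M were run in duplicate and incubated 16-18 h at 4 °C. Bound and free were separated with dextran-coated charcoal, bound radioactivity was read by liquid scintillation, and results were compared with standards.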

Oryctolagus cuniculus [4] = species on record: Oryctolagus cuniculus; experiment: Displacement of 17beta-[3H]estradiol from rabbit uterine estrogen receptor after 16 to 18 hrs by liquid scintillation counting relative to ethynylestradiol; how it was run: as §2
Rattus norvegicus [5] = experiment: Estrogenic activity in immature rat administered orally with sesame oil as three doses by uterotropic assay relative to ethynylestradiol; assay type: functional
How it was run: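 Six-point oral assay in immature rats, with three doses of ethynylestradiol standard and three doses of test compound in sesame oil, 9-15 rats per dose group. Dose-response lines were checked for linearity and parallelism. Relative potency and 95% confidence limits were computed, and values are combined from three assays.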

Rattus norvegicus [6] = experiment: Induction of vaginal cornification in ovariectomized mature rat at 0.005 to 0.010 mg/kg, po administered with sesame oil by Allen-Doisy method relative to control; assay type: functional; conditions: dose mg/kg 0.005-0.010; how it was run: as §1
Rattus norvegicus [7] = experiment: Induction of vaginal cornification in ovariectomized mature rat at 0.025 to 0.1 mg/kg, po administered with sesame oil by Allen-Doisy method relative to control; assay type: functional; conditions: dose mg/kg 0.025-0.1; how it was run: as §1
Rattus norvegicus [8] = experiment: Induction of vaginal cornification in ovariectomized mature rat at 10 to 20 mg/kg, po administered with sesame oil by Allen-Doisy method relative to control; assay type: functional; conditions: dose mg/kg 10-20; how it was run: as §1
Oryctolagus cuniculus [9] = species on record: Oryctolagus cuniculus; experiment: Displacement of 17beta-[3H]estradiol from rabbit uterine estrogen receptor at 1 x 10^-4 M after 16 to 18 hrs by liquid scintillation counting; how it was run: as §2
Rattus norvegicus [10] = experiment: Induction of vaginal cornification in ovariectomized mature rat at 0.25 to 0.5 mg/kg, po administered with sesame oil by Allen-Doisy method relative to control; assay type: functional; conditions: dose mg/kg 0.25-0.5; how it was run: as §1

IC50 [3] [nM]	Ratio (Oryctolagus cuniculus [4])	inhibition (Oryctolagus cuniculus [9])	Structure (SMILES)	Ratio (Rattus norvegicus [5])	Activity (Rattus norvegicus [7]) [%]	also measured
6000	4e-05		C#C[C@]1(O)CC[C@H]2[C@@H]3CCc4cc(OC5CCCC5)ccc4[C@H]3CC[C@@]21C [QUINESTROL]	1.66		Activity (Rattus norvegicus [6]): 40%
		inactive	C#C[C@@]1(O)CC[C@H]2[C@@H]3CCc4cc(OC)ccc4[C@H]3CC[C@@]21C	0.0023		Activity (Rattus norvegicus [8]): 0%
		inactive	C#C[C@@]1(O)CC[C@H]2[C@@H]3CCc4cc(OC5CCCC5)ccc4[C@H]3CC[C@@]21C	0.05		Activity (Rattus norvegicus [10]): 25%

More lines, now with the values behind:

Structure (SMILES)	IC50 [3] [nM]	Ratio (Oryctolagus cuniculus [4])	inhibition (Oryctolagus cuniculus [9])	Ratio (Rattus norvegicus [5])	Activity (Rattus norvegicus [7]) [%]	also measured
C#C[C@@]1(O)CC[C@H]2[C@@H]3CCc4cc(O)ccc4[C@H]3CC[C@@]21C	15	0.016				Activity (Rattus norvegicus [1]): 0%; Activity (Rattus norvegicus [2]): inactive
C#C[C@]1(O)CC[C@H]2[C@@H]3CCc4cc(OC)ccc4[C@H]3CC[C@@]21C [MESTRANOL]	200	0.0012		0.84	11	
C#C[C@]1(O)CC[C@H]2[C@@H]3CCc4cc(O)ccc4[C@H]3CC[C@@]21C [ETHINYL ESTRADIOL]	0.24				10	

From ChEMBL document CHEMBL3228027, “Synthesis and estrogenic properties of 17-epi-ethynylestradiol and its ether derivatives epimestranol and epiquinestrol” (J Med Chem, 1979)
